Where a SMILES comes first, the peptide text is derived from it. Bridges are numbered along the chain shown (N, C = ends). Roman numbers before positions name the chains, in order. The star is where a group is joined. X2 = O=C(N=C(NCc1ccc(C(=O)*)cc1)Nc1ccc(Br)cc1)c1ccccc1

Results on four molecules are retold here after PMC10515597 (ACS Omega, 2023).

Data set [1] deals with L. amazonensis intracellular amastigotes. Nature of the data set: Antiamastigote activity in infected macrophages. To be noted: 24 h; for IC50: Leishmania amazonensis, Macrophage, read-out: IC50 amastigote. Format: cell-based, Leishmania amazonensis. In short, it runs like this: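 Swiss mouse peritoneal macrophages (3 × 10⁵ cells mL⁻¹, complete RPMI-1640) adhered on coverslips for 4 h at 37 °C, 5% CO₂. They were infected 18 h with stationary-phase L. amazonensis promastigotes (MPRO/BR/1972/M1841-LV-79) at 10:1 and washed. Test compound (0.02–10 μM) was added for 24 h. Giemsa-stained cells were counted for infection index (% infected cells × parasites per infected cell). IC50 by nonlinear regression. Duplicates, three independent experiments.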

Data set [2] has as its system Leishmania amazonensis amastigotes. Particulars: read-out: IC50-ama; L. amazonensis amastigotes ref 28; cited from earlier work.
In data set [3] the test system is L. mexicana intracellular amastigotes. The data set is described as follows: Antiamastigote activity in infected macrophages. Format: cell-based. To be noted: Leishmania mexicana, Macrophage, 48 h, read-out: IC50 amastigote. In short, it runs like this: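 Swiss mouse peritoneal macrophages (3 × 10⁵ cells mL⁻¹, complete RPMI-1640) adhered on coverslips for 4 h at 37 °C, 5% CO₂. They were infected 8 h with stationary-phase L. mexicana promastigotes (MNYC/BZ/62/M379) at 10:1 and washed. Test compound (0.02–10 μM) was added for 48 h. Giemsa-stained cells were counted for infection index (% infected cells × parasites per infected cell). IC50 by nonlinear regression. Duplicates, three independent experiments.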

The subject of data set [4] is L. amazonensis promastigotes. The data set is described as follows: Antipromastigote assay, viable promastigotes counted with trypan blue. Format: cell-based. Particulars: Leishmania amazonensis, 72 h, read-out: IC50 promastigote. In short, it runs like this: (§1)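 Promastigotes were grown at 28 °C to mid-log phase: L. amazonensis (MPRO/BR/1972/M1841-LV-79) in LIT medium, L. mexicana (MNYC/BZ/62/M379) in Schneider's medium with 10% heat-inactivated FBS. Exponential-phase cells were plated at 1 × 10⁷ mL⁻¹ with test compound 1.28–100 μM. After 72 h, viable promastigotes were counted by trypan blue in a Neubauer chamber. Duplicates, three independent experiments.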

In data set [5] the test system is L. mexicana promastigotes. Described as above. Format: cell-based. To be noted: Leishmania mexicana, read-out: IC50 promastigote. In short, it runs like this:
as §1

Data set [6] can be described thus: Cytotoxic activity, MTT colorimetric method. Format: cell-based, Swiss mice. To be noted: Swiss, mouse, murine peritoneal macrophages.

Consider `CC(C)C[C@H](NC(=O)[C@H](Cc1c[nH]cn1)NC(=O)[C@H](Cc1ccc(O)cc1)NC(=O)[C@H](CCCNC(=N)N)NC(=O)[C@H](Cc1ccc(O)cc1)NC(=O)[C@H](CCCCN)NC(=O)[C@@H](N)CCCCN)C(=O)N[C@@H](CCCCN)C(=O)N1CCC[C@H]1C(=O)N[C@@H](Cc1ccccc1)C(=O)NCCCC[C@H](NC(=O)[C@H](Cc1ccccc1)NC(=O)[C@@H]1CCCN1C(=O)[C@H](CCCCN)NC(=O)[C@H](CC(C)C)NC(=O)[C@H](Cc1c[nH]cn1)NC(=O)[C@H](Cc1ccc(O)cc1)NC(=O)[C@H](CCCNC(=N)N)NC(=O)[C@H](Cc1ccc(O)cc1)NC(=O)[C@H](CCCCN)NC(=O)[C@H](CCCCN)NC(=O)c1ccc(CNC(=NC(=O)c2ccccc2)Nc2ccc(Br)cc2)cc1)C(N)=O` [(GVL1)-p-Bt] (I: X2-KKYRYHLKPFK-NH2 / II: H-KKYRYHLKPF; amide I:11-II:C), for which the “infection rate, fold lower than untreated cells and Amph B” value in data set [1] (L. amazonensis, at the tested concentrations (10 and 5 μM)) was 3–4 fold.

In the case of `C[C@@H]1[C@H](O)[C@@H](C)/C=C/C=C/C=C/C=C/C=C/C=C/C=C/[C@H](O[C@@H]2O[C@H](C)[C@@H](O)[C@H](N)[C@@H]2O)C[C@@H]2O[C@](O)(C[C@@H](O)C[C@@H](O)[C@H](O)CC[C@@H](O)C[C@@H](O)CC(=O)O[C@H]1C)C[C@H](O)[C@H]2C(=O)O` [Amph B, amphotericin B], the IC50 in data set [1] is 0.63 ± 0.02 µM; in data set [2], 4.9 µM; in data set [3], 0.73 ± 0.2 µM; in data set [4], 0.7 ± 0.2 µM; in data set [5], 0.45 ± 1.2 µM.

`O=C(O)c1ccc(CN/C(=N/C(=O)c2ccccc2)Nc2ccc(Br)cc2)cc1` [GVL1, (Z)-4-((2-benzoyl-3-(4-bromophenyl)guanidino)methyl) benzoic acid]: the IC50 turned out to be 8.9 ± 1.41 µM in data set [1], 7.5 ± 3.53 µM in data set [3], 34.4 ± 0.1 µM in data set [4] and 51.8 ± 0.1 µM in data set [5].

Regarding `O=C(NC(=Nc1ccc(Br)cc1)NCc1ccccc1)c1ccccc1` [LQOF-G2, N-benzoyl-N′-benzyl-N″(4-bromophenyl)guanidine], the results for the IC50 in data set [1], in data set [2] and in data set [4] were 5.6 ± 2.5 µM, 5.6 µM and 19.6 ± 0.2 µM, respectively. This molecule also showed a CC50 in data set [6] of 737.9 ± 1.4 µM.
